The test system of assay [1] is Chorioallantoic membrane. Kind of assay: Antiangiogenic activity in chicken chorioallantoic membrane assessed as inhibition of VEGF-induced blood vessel formation at 0.01 nmol […] measured after 3 days. The conditions noted are these: Gallus gallus. The assay is classed as functional, cell membranes.
Assay [2] deals with Chorioallantoic membrane. As to the kind of experiment: Antiangiogenic activity in human A549 cells inoculated chicken chorioallantoic membrane assessed as inhibition of blood vessel formation at 0.1 pmol after 3 days. It is filed as functional, Gallus gallus. In outline: (§1)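 A549 lung cancer cells (2 × 10⁶ cells/CAM) in Matrigel inoculated onto CAM instead of VEGF, then compound at varied doses; three days at 37 °C, 55% humidity. Vessel branch points within tumor region counted double-blind by two observers; mean ± S.E.M.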

The subject of assay [3] is Chorioallantoic membrane. Kind of assay: Antiangiogenic activity in human A549 cells inoculated chicken chorioallantoic membrane assessed as inhibition of blood vessel formation at 0.01 pmol after 3 days. It is filed as functional, Gallus gallus. In outline:
as §1

Assay [4] relates to A549. As to the kind of experiment: Cytotoxicity against human A549 cells inoculated with chicken chorioallantoic membrane assessed as tumor inhibition at 0.1 pmol after 3 days. The assay is classed as functional. In outline:
(§2)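 A549 cells (2 × 10⁶ cells/CAM) in Matrigel implanted on CAM, then compound at different concentrations; incubated three days at 37 °C, 55% humidity. Tumor mass grown on CAM isolated and weighed; mean ± S.E.M.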

The subject of assay [5] is A549. As to the kind of experiment: Cytotoxicity against human A549 cells inoculated with chicken chorioallantoic membrane assessed as tumor inhibition at 0.01 pmol after 3 days. The assay is classed as functional. In outline: as §2
Assay [6] deals with Chorioallantoic membrane. Kind of assay: Antiangiogenic activity in human A549 cells inoculated chicken chorioallantoic membrane assessed as inhibition of blood vessel formation at 1 pmol after 3 days. It is filed as functional, Gallus gallus. In outline:
as §1

Assay [7] deals with A549. Kind of assay: Cytotoxicity against human A549 cells inoculated with chicken chorioallantoic membrane assessed as tumor inhibition at 1 pmol after 3 days. The assay is classed as functional. Summed up:
as §2

Assay [8] relates to A549. As to the kind of experiment: Cytotoxicity against human A549 cells inoculated with chicken chorioallantoic membrane assessed as tumor inhibition after 3 days. The assay is classed as functional, cell-based. In outline:
as §2

The test system of assay [9] is Chorioallantoic membrane. Kind of assay: Antiangiogenic activity in chicken chorioallantoic membrane assessed as inhibition of VEGF-induced blood vessel formation treated 30 mins before VEGF addition measured after 3 days. It is filed as functional. Conditions: Gallus gallus.
The test system of assay [10] is Chorioallantoic membrane. As to the kind of experiment: Antiangiogenic activity in human A549 cells inoculated chicken chorioallantoic membrane assessed as inhibition of blood vessel formation after 3 days. It is filed as functional, cell-based. The conditions noted are these: Gallus gallus. Summed up:
as §1

For the molecule `Cc1nc(N2CCN(C)CC2)c(C)c(C)c1O`, the inhibition (commonly the share of the control response that was lost under treatment) in the assay with Chorioallantoic membrane [1] turned out to be 24.7%.

Take `CCCCCCCCCCCCCCCCNc1nc(C)c(O)c(C)c1C`: in the assay with Chorioallantoic membrane [1], the inhibition is 30.1%.

Consider `Cc1nc(N(c2ccccc2)c2ccccc2)c(C)c(C)c1O`, for which the inhibition with Chorioallantoic membrane [1] stood at 65.4%.

Turning to `CCCCCCNc1nc(C)c(O)c(C)c1C`, the inhibition in the assay on Chorioallantoic membrane [1] worked out at 53.7%.

With `Cc1nc(Nc2ccc([N+](=O)[O-])cc2)c(C)c(C)c1O`, the “inhibition (INH)” value is recorded as 25.6% with Chorioallantoic membrane [2]; 19.9% in the assay on Chorioallantoic membrane [3]; 44.4% in the assay on A549 [4]; 25.3% in the assay with A549 [5]; 34.5% in the assay with Chorioallantoic membrane [6]; 50.1% in the assay on A549 [7]. In addition, the inhibition in the assay on Chorioallantoic membrane [1] was 75%; in the assay with A549 [8] it was “Dose-dependent effect”; in the assay on Chorioallantoic membrane [9] it was “Dose-dependent effect”; in the assay on Chorioallantoic membrane [10], “Dose-dependent effect”. For the same molecule, the ID50 in the assay on Chorioallantoic membrane [9] came to 4.4 pg.

With `Cc1nc(Nc2ccc3c(c2)OCO3)c(C)c(C)c1O`, in the assay with Chorioallantoic membrane [1], the inhibition was determined as 62.4%.

As to `Cc1nc(Nc2ccccc2C(C)C)c(C)c(C)c1O`, the inhibition in the assay with Chorioallantoic membrane [1] stood at 55.3%.

For `Cc1nc(N2CCCC2)c(C)c(C)c1O`, in the assay on Chorioallantoic membrane [1], the inhibition was found to be 69.5%.

Consider `Cc1nc(N)c(C)c(C)c1O`, for which the “inhibition (INH)” value in the assay on Chorioallantoic membrane [2] worked out at 18%; in the assay with Chorioallantoic membrane [3], 16.6%; in the assay on A549 [4] it was 25.2%; in the assay on A549 [5], 20.5%; in the assay with Chorioallantoic membrane [6], 20.7%; in the assay with A549 [7], 27.4%. In addition, the inhibition in the assay on Chorioallantoic membrane [1] was 80.9%; in the assay with A549 [8], “Dose-dependent effect”; in the assay with Chorioallantoic membrane [9], “Dose-dependent effect”; in the assay on Chorioallantoic membrane [10] it was “Dose-dependent effect”. The ID50 in the assay on Chorioallantoic membrane [9] was 3.2 pg.

Turning to `Cc1nc(Nc2ccc(Br)cc2)c(C)c(C)c1O`, the inhibition with Chorioallantoic membrane [1] came to 61.7%.

Regarding `Cc1nc(NCc2ccccc2)c(C)c(C)c1O`, the inhibition in the assay with Chorioallantoic membrane [1] worked out at 56.7%.

With `Cc1nc(NCCCOc2nc(C)c(O)c(C)c2C)c(C)c(C)c1O`, in the assay on Chorioallantoic membrane [1], the inhibition was found to be 67.3%.

In the case of `Cc1nc(N2CCOCC2)c(C)c(C)c1O`, in the assay on Chorioallantoic membrane [1], the inhibition is 59%.

With `CN(C)c1ccc(/C=C2\C(=O)Nc3ccccc32)cc1`, the “inhibition (INH)” value with Chorioallantoic membrane [2] came to 25.1%; in the assay with Chorioallantoic membrane [3], 20.8%; in the assay on A549 [4], 23.4%; with A549 [5], 16.2%; in the assay on Chorioallantoic membrane [6], 36.2%; in the assay on A549 [7] it was 26.8%. The inhibition is 70.5% in the assay on Chorioallantoic membrane [1], “Dose-dependent effect” with A549 [8], “Dose-dependent effect” in the assay on Chorioallantoic membrane [9] and “Dose-dependent effect” with Chorioallantoic membrane [10]. Further, the ID50 with Chorioallantoic membrane [9] worked out at 10.5 pg.

For `Cc1nc(NC2CCCCC2)c(C)c(C)c1O`, the inhibition in the assay with Chorioallantoic membrane [1] was determined as 36.8%.

For `Cc1nc(Nc2ccccc2)c(C)c(C)c1O`, in the assay on Chorioallantoic membrane [1], the inhibition is 69.4%.

With `Cc1nc(-n2cccc2)c(C)c(C)c1O`, the inhibition in the assay on Chorioallantoic membrane [1] was determined as 44%.

Turning to `Cc1nc(NCCCO)c(C)c(C)c1O`, the inhibition in the assay on Chorioallantoic membrane [1] is 46.3%.

Consider `Cc1nc(N(C)c2ccccn2)c(C)c(C)c1O`, for which the inhibition with Chorioallantoic membrane [1] was determined as 42.2%.
